In experiment [1] the target is IgA-specific serine endopeptidase autotransporter (Neisseria gonorrhoeae) (UniProt P09790). Put plainly: Percent inhibition was tested against IgA1 proteinase at 0.30 mM. In outline: (§1)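 Type 1 and type 2 IgA1 proteinases from N. gonorrhoeae, partially purified from cell-free defined-medium cultures and stored at -70 °C. Peptides were in 0.05 M Tris-HCl, pH 7.5, and preincubated with enzyme for 30 min at 37 °C. Substrate was monoclonal monomeric human serum IgA1, 125I-labelled. Samples were taken at 10-min intervals over 30 min and run on SDS-PAGE with autoradiography. Fd, Fc and uncleaved α-chain bands were counted, and the rate came from the slope of percent cleavage versus time.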

For experiment [2] the target is unchanged. Put plainly: Tested for inhibitory activity against IgA1 proteinase at >2 mM. In outline:
as §1

The target in experiment [3] is T1, IgA-specific serine endopeptidase autotransporter (Neisseria gonorrhoeae, UniProt P09790). Put plainly: Tested for inhibitory activity against IgA1 proteinase. In outline:
as §1

Experiment [4] addresses T1, IgA-specific serine endopeptidase autotransporter. Put plainly: Tested for inhibitory activity against IgA1 proteinase in 40% TFE. A digest of the protocol: (§2)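 Buffer contained 40% trifluoroethanol to dissolve the peptide. Type 1 and type 2 N. gonorrhoeae IgA1 proteinases (partially purified) were preincubated with inhibitor for 30 min at 37 °C, then cleaved 125I-labelled monomeric human IgA1. Samples were taken every 10 min over 30 min, boiled and run on SDS-PAGE. Fd/Fc/α-chain segment counts gave percent cleavage, and the rate was taken from the slope.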

For experiment [5] the target is unchanged. Description: Tested for inhibitory activity against IgA1 proteinase assayed in 40% TFE. In outline: as §2

Where “and” joins values, the source holds several entries; their conditions need not be identical. Identical values can stand only once. Bridge positions count the residues as written; N and C are the ends. Peptide text beside a SMILES is read from it. I, II: the chains in the order shown.

14 compounds from ChEMBL document CHEMBL1124240, “Substrate analogue inhibitors of the IgA1 proteinases from Neisseria gonorrhoeae” (J Med Chem, 1988) can be followed below.

T1 sequence (P09790 whole entry): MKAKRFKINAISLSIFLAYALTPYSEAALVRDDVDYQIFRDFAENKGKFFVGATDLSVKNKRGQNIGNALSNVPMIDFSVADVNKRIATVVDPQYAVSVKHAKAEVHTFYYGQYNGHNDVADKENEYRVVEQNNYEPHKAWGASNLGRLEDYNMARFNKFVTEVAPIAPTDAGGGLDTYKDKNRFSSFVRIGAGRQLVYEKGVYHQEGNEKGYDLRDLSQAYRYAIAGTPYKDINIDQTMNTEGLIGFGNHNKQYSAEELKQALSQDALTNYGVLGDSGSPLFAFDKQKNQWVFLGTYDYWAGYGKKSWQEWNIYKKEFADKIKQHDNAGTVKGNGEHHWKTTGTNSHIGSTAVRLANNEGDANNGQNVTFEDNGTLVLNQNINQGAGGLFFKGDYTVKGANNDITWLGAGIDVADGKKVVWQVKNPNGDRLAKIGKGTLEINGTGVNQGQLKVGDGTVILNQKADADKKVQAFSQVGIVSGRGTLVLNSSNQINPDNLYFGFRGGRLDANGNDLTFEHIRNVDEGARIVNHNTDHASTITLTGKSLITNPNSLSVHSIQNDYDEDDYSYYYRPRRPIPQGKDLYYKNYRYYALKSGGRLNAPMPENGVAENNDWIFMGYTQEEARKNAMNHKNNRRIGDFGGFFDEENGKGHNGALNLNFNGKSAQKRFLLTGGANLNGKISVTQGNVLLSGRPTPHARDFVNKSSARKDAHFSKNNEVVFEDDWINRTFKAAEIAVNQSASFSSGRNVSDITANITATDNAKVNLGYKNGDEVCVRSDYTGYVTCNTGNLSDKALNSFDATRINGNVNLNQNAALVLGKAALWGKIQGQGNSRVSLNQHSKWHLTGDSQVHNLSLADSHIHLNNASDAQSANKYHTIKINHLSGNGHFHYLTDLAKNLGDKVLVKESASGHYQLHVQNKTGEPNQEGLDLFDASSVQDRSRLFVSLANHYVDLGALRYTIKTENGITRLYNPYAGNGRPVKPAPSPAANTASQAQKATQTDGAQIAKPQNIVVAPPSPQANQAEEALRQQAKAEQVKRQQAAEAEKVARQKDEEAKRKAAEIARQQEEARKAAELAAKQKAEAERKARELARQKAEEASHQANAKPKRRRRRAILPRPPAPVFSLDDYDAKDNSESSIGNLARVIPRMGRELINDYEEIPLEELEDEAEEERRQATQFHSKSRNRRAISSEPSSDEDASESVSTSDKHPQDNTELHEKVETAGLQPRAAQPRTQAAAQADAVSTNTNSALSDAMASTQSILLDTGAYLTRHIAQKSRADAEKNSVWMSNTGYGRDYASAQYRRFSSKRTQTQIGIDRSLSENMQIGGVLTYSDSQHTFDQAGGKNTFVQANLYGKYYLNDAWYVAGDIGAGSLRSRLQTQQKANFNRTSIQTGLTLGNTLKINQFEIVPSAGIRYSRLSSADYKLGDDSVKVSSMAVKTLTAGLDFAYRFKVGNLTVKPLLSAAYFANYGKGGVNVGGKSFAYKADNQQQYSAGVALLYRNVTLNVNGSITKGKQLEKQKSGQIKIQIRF
Sequence of IgA-specific serine endopeptidase autotransporter (Neisseria gonorrhoeae) (P09790 whole entry): as above

In general, inhibition refers to the change of the read-out against control, counted positive when it falls. A lower inhibition goes with little suppression. The compound `C[C@H](O)[C@H](NC(=O)[C@@H]1CCCN1C(=O)[C@@H]1CCCN1C(=O)[C@@H](N)[C@@H](C)O)C(=O)N1CCC[C@H]1C(=O)N[C@@H](CO)C(=O)N1CCC[C@H]1C(=O)N[C@@H](CO)C(=O)N[C@H](C(=O)N1CCC[C@H]1C(=O)N1CCC[C@H]1C(=O)N[C@H](C(=O)N1CCC[C@H]1C(=O)N[C@@H](CO)N1CCC[C@H]1C(=O)N[C@@H](CO)C(=O)O)[C@@H](C)O)[C@H](C)O` had an inhibition in experiment [1] of 19%.
With `CC(=O)N[C@H](C(=O)N1CCC[C@H]1C(=O)N1CCC[C@H]1C(=O)N[C@H](C(=O)N1CCC[C@H]1C(=O)N[C@@H](CSSC[C@H](NC(=O)[C@@H]1CCCN1C(=O)[C@@H](NC(=O)[C@@H]1CCCN1C(=O)[C@@H]1CCCN1C(=O)[C@@H](NC(C)=O)[C@@H](C)O)[C@@H](C)O)C(=O)N1CCC[C@H]1C(=O)N[C@@H](CO)C(N)=O)C(=O)N1CCC[C@H]1C(=O)N[C@@H](CO)C(N)=O)[C@H](C)O)[C@@H](C)O`, the inhibition in experiment [2] worked out at 0%.
For orientation: IC50 means the concentration that inhibits the measured activity by half. Higher therefore signals weaker potency in that assay. On to `CC(=O)N[C@H](C(=O)N1CCC[C@H]1C(=O)N1CCC[C@H]1C(=O)N[C@H](C(=O)N1CCC[C@H]1C(=O)N[C@@H](CSSC[C@H](NC(=O)[C@@H]1CCCN1C(=O)[C@@H](NC(=O)[C@@H]1CCCN1C(=O)[C@@H]1CCCN1C(=O)[C@@H](NC(C)=O)[C@@H](C)O)[C@@H](C)O)C(=O)N1CCC[C@H]1C(=O)N[C@@H](CO)C(N)=O)C(=O)N1CCC[C@H]1C(=O)N[C@@H](CO)C(N)=O)[C@@H](C)O)[C@@H](C)O`, for which half-maximal inhibition in experiment [3] (IC50) required 5150 µM.
For Ac-TPPTPCPS-NH2, the IC50 in experiment [3] is 200 µM and 50 µM.
Same read-out and setting: as for Ac-TPPTPSPS-NH2, the figure is 9350 µM and 6680 µM; as for H-TPPTPSPS-NH2, 400 µM and 180 µM; as for Ac-CPPTPSPS-NH2, 310 µM and 120 µM.
Same read-out and setting: as for Ac-TPPTPSPC-NH2, the figure is 1030 µM and 490 µM; as for `CC(=O)N[C@H](C(=O)N1CCC[C@H]1C(=O)N1CCC[C@H]1C(=O)N[C@H](C(=O)N1CCC[C@H]1C(=O)N[C@@H](CO)C(=O)N1CCC[C@H]1C(=O)N[C@@H](CSSC[C@H](NC(=O)[C@@H]1CCCN1C(=O)[C@H](CO)NC(=O)[C@@H]1CCCN1C(=O)[C@@H](NC(=O)[C@@H]1CCCN1C(=O)[C@@H]1CCCN1C(=O)[C@@H](NC(C)=O)[C@@H](C)O)[C@@H](C)O)C(N)=O)C(N)=O)[C@@H](C)O)[C@@H](C)O`, 3300 µM; as for Ac-TPPTPSPS-OH, 1570 µM and 510 µM.
The same measure, in the same setting: as for H-TPPTPSPSTPPTPSPS-OH, the figure is 310 µM; as for H-TPPTPSPS-OH, 260 µM and 500 µM; as for `CC(=O)N[C@@H](CSSC[C@H](NC(C)=O)C(=O)N1CCC[C@H]1C(=O)N1CCC[C@H]1C(=O)N[C@H](C(=O)N1CCC[C@H]1C(=O)N[C@@H](CO)C(=O)N1CCC[C@H]1C(=O)N[C@@H](CO)C(N)=O)[C@@H](C)O)C(=O)N1CCC[C@H]1C(=O)N1CCC[C@H]1C(=O)N[C@H](C(=O)N1CCC[C@H]1C(=O)N[C@@H](CO)C(=O)N1CCC[C@H]1C(=O)N[C@@H](CO)C(N)=O)[C@@H](C)O` (I: Ac-CPPTPSPS-NH2 / II: Ac-CPPTPSPS-NH2; disulfide I:1-II:1), 1810 µM and 3450 µM.
For `CC(=O)N[C@H](C(=O)N1CCC[C@H]1C(=O)N1CCC[C@H]1C(=O)N[C@@H](CSSC[C@H](NC(=O)[C@@H]1CCCN1C(=O)[C@@H]1CCCN1C(=O)[C@@H](NC(C)=O)[C@@H](C)O)C(=O)N1CCC[C@H]1C(=O)N[C@@H](CO)C(=O)N1CCC[C@H]1C(=O)N[C@@H](CO)C(N)=O)C(=O)N1CCC[C@H]1C(=O)N[C@@H](CO)C(=O)N1CCC[C@H]1C(=O)N[C@@H](CO)C(N)=O)[C@@H](C)O` (I: Ac-TPPCPSPS-NH2 / II: Ac-TPPCPSPS-NH2; disulfide I:4-II:4), the IC50 in experiment [4] was determined as 200 µM; in experiment [5] it was 170 µM.
